In ChEMBL document CHEMBL1147069, “Gambogic amide, a selective agonist for TrkA receptor that possesses robust neurotrophic activity, prevents neuronal cell death” (Proc Natl Acad Sci U S A, 2007):
Calls of active or inactive are those of the source. The rule behind the calls is not given here.

What was measured:
T17 [1] = assay: […] in staurosporine-initiated apoptosis in mouse T17 cells at 0.5 uM
TrkB-stable [2] = assay: Induction of PI3K signaling activation in TrkB-stable cells; type: cell-based
T17 [3] = assay: Induction of MAPK phosphorylation in mouse T17 cells
SN56 = assay: Suppression of staurosporine-initiated apoptosis in mouse SN56 cells at 0.5 uM; type: functional, cell-based
Method in brief: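 Murine SN56 basal forebrain cells and their rat-TrkA stably transfected line T17 (DMEM, 1 mM pyruvate, 10% FBS; T17 with 300 μg/ml G418). Cells were preincubated with 0.5 μM compound, then given 1 μM staurosporine for 9 h. Apoptosis was read with the caspase-3-activated dye MR(DEVD)2 (10 μM, last hour) plus Hoechst counterstain after fixation. Three independent experiments, mean ± SD.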

[4] = molecular target: High affinity nerve growth factor receptor (Rattus norvegicus) (UniProt P35739); assay: Induction of TrkA phosphorylation in rat hippocampal neurons at 0.5 uM after 30 mins; type: tissue-based; conditions: Hippocampus
Method in brief: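 Primary hippocampal neurons were treated with 0.5 μM compounds for 30 min; lysates were immunoblotted with anti-phospho-Trk Y490 antibody. Repeated more than three times.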

[5] = molecular target: High affinity nerve growth factor receptor (Rattus norvegicus) (UniProt P35739); assay: Induction of Akt phosphorylation in rat primary hippocampal neurons; type: tissue-based; conditions: Hippocampus
Method in brief: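 Hippocampal neurons were given 0.5 μM compound for 5–180 min (time course), or a dose range for 30 min, with 50 ng/ml NGF for comparison. Akt phosphorylation was detected by immunoblotting with phospho-Akt (473/308) antibodies.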

TrkB-stable [6] = assay: Induction of MAPK signaling activation in TrkB-stable cells; type: cell-based
PC-12 = assay: Induction of neurite outgrowth in rat PC12 cells at 0.5 uM after 5 days; type: functional, cell-based
Method in brief: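 PC12 cells were seeded at 1 × 10^4 per well on poly-L-lysine and grown 24 h, then treated with compounds (0.5 μM, or 10–50 nM in dose series) or NGF for 5 days, with medium replenished every other day. Neurites were counted as processes longer than two cell bodies. Three independent experiments.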

[7] = Suppression of staurosporine-initiated apoptosis in mouse T17 cells at 0.5 uM
[8] = molecular target: High affinity nerve growth factor receptor (Homo sapiens) (UniProt P04629); assay: Stimulation of TrkA dimerization co-transfected in HEK293 cells at 0.5 uM after 30 mins by immunoblotting analysis in presence of green fluorescent protein; type: cell-based
Method in brief: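 HEK293 cells were cotransfected with GFP-TrkA plus HA-TrkA or HA-TrkB, then treated with 0.5 μM compound for 30 min. GFP-TrkA was immunoprecipitated with anti-GFP and coprecipitated receptor detected by anti-HA immunoblot.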

Hippocampal neurone = assay: Neuroprotective effect in glutamate-induced cell death in rat hippocampal neurons after 30 mins; type: functional, tissue-based; conditions: Hippocampus
Method in brief: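 Primary hippocampal neurons were pretreated with compounds for 30 min, then exposed to 50 μM glutamate for 16 h. Apoptosis was quantified with the MR(DEVD)2 caspase-3 dye; NGF served as positive control. Three independent experiments, mean ± SD.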

Rattus norvegicus [9] = assay: Neuroprotective effect in rat MCAO model assessed as decrease in cerebral blood flow at 2 mg/kg within 5 mins; type: functional, Brain; design: scale not given: the % may be the effect or the level left
Method in brief: (§1)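 Adult male rats underwent 2 h transient MCAO; vehicle or 2 mg/kg was given 5 min before reperfusion onset. Relative cerebral blood flow over ipsilateral parietal cortex was measured by laser-Doppler flowmetry versus preischemic levels. Values are mean ± SD, compared by Student's t test.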

[10] = molecular target: BDNF/NT-3 growth factors receptor (Homo sapiens) (UniProt Q16620); assay: Binding affinity to recombinant GST-TrkB
Method in brief: (§2)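 Recombinant GST-TrkA, GST-TrkB or GST-TrkC proteins tested in an in vitro binding assay with the compounds; experiments were repeated more than three times.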

[11] = molecular target: NT-3 growth factor receptor (Homo sapiens) (UniProt Q16288); assay: Binding affinity to recombinant GST-TrkC
Method in brief: as §2

[12] = molecular target: Mitogen-activated protein kinase 3 (Homo sapiens) (UniProt P27361); assay: Induction of ERK1 phosphorylation
Rattus norvegicus [13] = assay: Neuroprotective effect in rat MCAO model assessed as increase in cerebral blood flow at 2 mg/kg after 120 mins of filament withdrawal; type: functional, Brain
Method in brief: as §1

[14] = molecular target: High affinity nerve growth factor receptor (Homo sapiens) (UniProt P04629); assay: Binding affinity to recombinant GST-TrkA
Method in brief: as §2

[15] = molecular target: Mitogen-activated protein kinase 1 (Homo sapiens) (UniProt P28482); assay: Induction of ERK2 phosphorylation
Sequence of Mitogen-activated protein kinase 1 (Homo sapiens) (P28482 whole entry): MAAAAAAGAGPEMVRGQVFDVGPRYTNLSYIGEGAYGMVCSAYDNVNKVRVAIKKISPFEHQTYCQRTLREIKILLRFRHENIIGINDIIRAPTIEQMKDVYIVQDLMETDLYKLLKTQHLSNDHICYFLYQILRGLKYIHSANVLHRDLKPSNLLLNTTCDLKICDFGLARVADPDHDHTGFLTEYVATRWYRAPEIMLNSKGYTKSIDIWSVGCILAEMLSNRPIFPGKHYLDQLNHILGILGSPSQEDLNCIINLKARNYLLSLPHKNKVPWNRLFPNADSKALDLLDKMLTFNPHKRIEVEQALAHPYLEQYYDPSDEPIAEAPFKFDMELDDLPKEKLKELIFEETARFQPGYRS

Sequence of High affinity nerve growth factor receptor (Rattus norvegicus) (P35739 whole entry): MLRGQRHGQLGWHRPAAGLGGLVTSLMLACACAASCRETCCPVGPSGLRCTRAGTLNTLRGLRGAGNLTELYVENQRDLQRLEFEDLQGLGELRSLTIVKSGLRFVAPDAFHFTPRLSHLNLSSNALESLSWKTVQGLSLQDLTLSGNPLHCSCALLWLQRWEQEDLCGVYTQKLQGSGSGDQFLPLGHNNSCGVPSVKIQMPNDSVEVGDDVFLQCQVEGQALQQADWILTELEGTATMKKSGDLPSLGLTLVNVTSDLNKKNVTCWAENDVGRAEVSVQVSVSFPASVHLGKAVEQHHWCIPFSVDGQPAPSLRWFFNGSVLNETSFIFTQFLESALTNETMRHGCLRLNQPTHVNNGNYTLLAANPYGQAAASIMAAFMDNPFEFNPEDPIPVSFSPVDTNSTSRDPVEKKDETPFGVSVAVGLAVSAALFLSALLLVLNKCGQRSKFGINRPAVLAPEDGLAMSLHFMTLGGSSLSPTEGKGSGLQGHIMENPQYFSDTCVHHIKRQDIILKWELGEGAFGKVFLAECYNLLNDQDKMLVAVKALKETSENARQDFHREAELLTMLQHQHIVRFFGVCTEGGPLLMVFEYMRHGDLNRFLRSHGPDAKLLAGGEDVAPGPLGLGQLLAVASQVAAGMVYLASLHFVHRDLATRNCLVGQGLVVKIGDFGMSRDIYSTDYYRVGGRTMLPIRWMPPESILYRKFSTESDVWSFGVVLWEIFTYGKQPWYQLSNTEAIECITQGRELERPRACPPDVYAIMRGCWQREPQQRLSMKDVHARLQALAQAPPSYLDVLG
Sequence of High affinity nerve growth factor receptor (Homo sapiens) (P04629 33-796 limits assumed): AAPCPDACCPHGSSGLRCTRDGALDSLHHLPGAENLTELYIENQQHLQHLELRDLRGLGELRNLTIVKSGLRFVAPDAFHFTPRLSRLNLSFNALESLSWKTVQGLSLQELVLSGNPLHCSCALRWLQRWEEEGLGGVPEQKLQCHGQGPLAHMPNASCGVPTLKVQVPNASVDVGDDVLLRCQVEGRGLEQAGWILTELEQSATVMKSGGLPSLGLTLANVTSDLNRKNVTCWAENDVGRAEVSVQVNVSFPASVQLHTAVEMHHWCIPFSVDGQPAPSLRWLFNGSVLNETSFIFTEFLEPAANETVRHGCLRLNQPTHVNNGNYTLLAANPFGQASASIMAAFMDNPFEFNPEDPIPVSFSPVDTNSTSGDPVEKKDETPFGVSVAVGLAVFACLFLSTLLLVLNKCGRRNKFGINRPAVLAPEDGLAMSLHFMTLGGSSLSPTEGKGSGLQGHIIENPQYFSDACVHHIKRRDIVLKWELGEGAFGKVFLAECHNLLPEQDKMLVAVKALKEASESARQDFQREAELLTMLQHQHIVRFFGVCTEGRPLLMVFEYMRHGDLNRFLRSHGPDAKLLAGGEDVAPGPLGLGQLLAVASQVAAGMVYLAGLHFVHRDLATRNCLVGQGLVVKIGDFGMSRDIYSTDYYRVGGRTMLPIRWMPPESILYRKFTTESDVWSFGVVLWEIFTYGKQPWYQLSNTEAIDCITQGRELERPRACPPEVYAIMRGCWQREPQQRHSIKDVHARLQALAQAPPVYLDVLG
Sequence of Mitogen-activated protein kinase 3 (Homo sapiens) (P27361 whole entry): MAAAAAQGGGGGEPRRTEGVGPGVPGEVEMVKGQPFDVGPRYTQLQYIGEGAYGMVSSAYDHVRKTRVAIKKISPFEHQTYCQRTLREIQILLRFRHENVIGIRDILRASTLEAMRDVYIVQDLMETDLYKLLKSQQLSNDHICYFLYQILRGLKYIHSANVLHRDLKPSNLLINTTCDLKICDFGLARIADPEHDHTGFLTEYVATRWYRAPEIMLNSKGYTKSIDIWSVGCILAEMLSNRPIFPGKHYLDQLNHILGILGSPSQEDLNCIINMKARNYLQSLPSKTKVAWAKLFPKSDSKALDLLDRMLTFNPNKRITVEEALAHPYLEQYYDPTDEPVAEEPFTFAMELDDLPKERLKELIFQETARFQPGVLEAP
Sequence of BDNF/NT-3 growth factors receptor (Homo sapiens) (Q16620 32-822 limits assumed): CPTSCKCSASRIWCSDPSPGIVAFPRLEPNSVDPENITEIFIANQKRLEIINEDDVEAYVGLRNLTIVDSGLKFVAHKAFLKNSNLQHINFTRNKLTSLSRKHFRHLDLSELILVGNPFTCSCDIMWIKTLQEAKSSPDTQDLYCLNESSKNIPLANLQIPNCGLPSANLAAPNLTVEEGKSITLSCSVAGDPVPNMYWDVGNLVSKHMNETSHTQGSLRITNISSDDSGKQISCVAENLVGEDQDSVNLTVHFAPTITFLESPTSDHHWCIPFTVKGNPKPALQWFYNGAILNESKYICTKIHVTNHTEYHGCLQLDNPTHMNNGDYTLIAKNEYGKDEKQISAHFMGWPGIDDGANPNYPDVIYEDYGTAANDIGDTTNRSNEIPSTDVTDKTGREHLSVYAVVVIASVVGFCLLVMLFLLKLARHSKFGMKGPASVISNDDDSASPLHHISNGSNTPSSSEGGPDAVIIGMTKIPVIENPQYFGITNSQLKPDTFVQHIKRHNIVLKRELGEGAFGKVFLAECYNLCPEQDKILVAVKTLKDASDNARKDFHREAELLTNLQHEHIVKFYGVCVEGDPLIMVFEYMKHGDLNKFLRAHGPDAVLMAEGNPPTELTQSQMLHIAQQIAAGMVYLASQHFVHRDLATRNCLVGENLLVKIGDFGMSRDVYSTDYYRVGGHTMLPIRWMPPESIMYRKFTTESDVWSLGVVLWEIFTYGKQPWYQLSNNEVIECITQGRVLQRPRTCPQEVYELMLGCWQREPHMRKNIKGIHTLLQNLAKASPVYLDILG
Sequence of NT-3 growth factor receptor (Homo sapiens) (Q16288 32-839 limits assumed): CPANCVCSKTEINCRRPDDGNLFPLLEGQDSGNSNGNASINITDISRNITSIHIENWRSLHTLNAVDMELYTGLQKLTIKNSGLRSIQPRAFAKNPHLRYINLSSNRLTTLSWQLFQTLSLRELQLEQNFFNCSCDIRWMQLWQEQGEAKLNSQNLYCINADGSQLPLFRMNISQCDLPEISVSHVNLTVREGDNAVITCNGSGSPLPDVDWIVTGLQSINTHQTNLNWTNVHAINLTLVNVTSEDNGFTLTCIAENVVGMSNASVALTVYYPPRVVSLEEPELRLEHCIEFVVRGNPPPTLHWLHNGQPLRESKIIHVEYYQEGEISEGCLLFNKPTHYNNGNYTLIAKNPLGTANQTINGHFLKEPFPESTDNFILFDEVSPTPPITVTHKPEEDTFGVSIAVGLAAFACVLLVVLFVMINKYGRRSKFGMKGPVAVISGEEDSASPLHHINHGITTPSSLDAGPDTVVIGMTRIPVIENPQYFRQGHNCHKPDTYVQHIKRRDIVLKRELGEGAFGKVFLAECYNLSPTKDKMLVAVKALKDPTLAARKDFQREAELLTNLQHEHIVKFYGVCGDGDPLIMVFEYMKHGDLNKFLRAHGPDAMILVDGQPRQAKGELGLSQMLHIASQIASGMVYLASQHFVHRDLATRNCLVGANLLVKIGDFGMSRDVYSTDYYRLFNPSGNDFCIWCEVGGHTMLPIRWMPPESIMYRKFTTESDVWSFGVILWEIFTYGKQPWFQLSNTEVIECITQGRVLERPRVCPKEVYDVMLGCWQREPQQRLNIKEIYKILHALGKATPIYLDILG

CC(C)CCC[C@]1(C)C=Cc2c(O)c3c(c(CCC(C)C)c2O1)O[C@]12C(C[C@@H]4CC1C(C)(C)O[C@@]2(CCC(C)C(=O)O)C4O)C3=O (stereo partly drawn)
Activity (T17 [1]): Active
Activity (TrkB-stable [2]): Active
Activity (T17 [3]): inactive
Activity (SN56): Active
Activity [4]: inactive
Activity [5]: Active
Activity (TrkB-stable [6]): Active

CC(C)=CCC[C@]1(C)C=Cc2c(O)c3c(c(CC=C(C)C)c2O1)O[C@]12C(=C[C@@H]4CC1C(C)(C)O[C@@]2(C/C=C(/C)C(=O)O)C4O)C3=O (stereo partly drawn)
Activity (TrkB-stable [2]): Active
Activity (SN56): Active
Activity [4]: inactive
Activity (PC-12): Active
EC50 [7]: 0.2 µM
Activity (TrkB-stable [6]): Active

CC(C)=CCC[C@]1(C)C=Cc2c(O)c3c(c(CC=C(C)C)c2O1)O[C@]12C(=C[C@@H]4C[C@H]1C(C)(C)O[C@@]2(C/C=C(/C)C(=O)O)C4=O)C3=O [GAMBOGIC ACID]
Activity [8]: inactive
Activity (Hippocampal neurone): Active
Activity (T17 [3]): inactive
Activity (SN56): Active
Activity [4]: inactive
Activity (Rattus norvegicus [9]): 24.41%
Activity [5]: Active
Activity (PC-12): inactive
Activity [10]: inactive
EC50 [7]: 0.02 µM
Activity [11]: inactive
Activity [12]: Active
Activity (Rattus norvegicus [13]): 85.83%
Activity [14]: Active
Activity [15]: Active
